# Measured values reported in ChEMBL document CHEMBL1144035, “Synthesis, cytostatic and anti-HCV activity of 6-(N-substituted aminomethyl)-, 6-(O-substituted hydroxymethyl)- and 6-(S-substituted sulfanylmethyl)purine nucleosides” (Bioorg Med Chem, 2008).
# The source made the active and inactive calls. The rule behind the calls is not given here.
# Assays:
# HL-60 [1] = assay: Cytostatic activity in human HL60 cells assessed as inhibition of cell growth after 72 hrs; type: functional, cell-based; details: for IC50: HL-60, 72 h
# Procedure, shortened: (§1)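 Cultures from ATCC lines: mouse leukaemia L1210 (CCL 219), human promyelocytic leukaemia HL60 (CCL 240) and human T-lymphoblastoid CCRF-CEM (CCL 119). Growth inhibition was estimated from the cell count in a haematological analyzer (haemocytometer).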
# HeLa = assay: Cytostatic activity in human HeLa S3 cells assessed as inhibition of cell growth after 48 hrs by XTT assay; type: functional, cell-based
# CCRF-CEM [2] = assay: Cytostatic activity in human CCRF-CEM cells assessed as inhibition of cell growth after 72 hrs; type: functional, cell-based; procedure, shortened: as §1
# L1210 = assay: Cytostatic activity in mouse L1210 cells assessed as inhibition of cell growth after 72 hrs; type: functional, cell-based; details: for IC50: L1210, 72 h; procedure, shortened: as §1
# Hepatitis C virus = assay: Antiviral activity against Hepatitis C virus 1b after 3 days; type: functional, organism-based, Hepacivirus hominis; details: genotype 1b, 72 h
# [3] = Cytotoxicity against human Huh7 cells after 3 days by MTT method; type: functional; details: Huh-7, 72 h
# Procedure, shortened: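 Cellular toxicity was read by MTT in Huh-7 cells carrying the con-1 HCV replicon, in duplicate (N = 2).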
# CCRF-CEM [4] = assay: Cytostatic activity in human CCRF-CEM cells assessed as inhibition of cell growth after 72 hrs by XTT assay; type: functional, cell-based
# MT4 = assay: Cytotoxicity against human MT4 cells after 4 days; type: functional; details: MT4, 96 h
# Procedure, shortened: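 Cellular toxicity was measured in MT-4 cells, N = 2.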
# HL-60 [5] = assay: Cytostatic activity in human HL60 cells assessed as inhibition of cell growth after 72 hrs by XTT assay; type: functional, cell-based; details: HL-60, 72 h
# HL-60 [6] = assay: Cell cycle arrest in human HL60 cells by accumulation at G1 phase after 72 hrs by flow cytometry; type: functional, cell-based
# HL-60 [7] = assay: Cell cycle arrest in human HL60 cells by depletion of cells at S phase after 72 hrs by flow cytometry; type: functional, cell-based
Structure (SMILES),Activity (HL-60 [1]),Activity (HeLa),Activity (CCRF-CEM [2]),Activity (L1210),EC50 (Hepatitis C virus),CC50 [3],IC50 (HL-60 [1]),IC50 (CCRF-CEM [2]),IC50 (CCRF-CEM [4]),CC50 (MT4),IC50 (HL-60 [5]),IC50 (L1210),Activity (HL-60 [6]),Activity (HL-60 [7])
O=C1CCCN1Cc1ncnc2c1ncn2[C@@H]1O[C@H](CO)[C@@H](O)[C@H]1O,inactive,inactive,inactive,inactive,14 µM,45 µM,,,,,,,,
OC[C@H]1O[C@@H](n2cnc3c(CSc4nc5ccccc5s4)ncnc32)[C@H](O)[C@@H]1O,inactive,inactive,inactive,inactive,> 100 µM,> 100 µM,,,,,,,,
O=c1ccn(Cc2ncnc3c2ncn3[C@@H]2O[C@H](CO)[C@@H](O)[C@H]2O)cc1,inactive,inactive,inactive,inactive,> 100 µM,> 100 µM,,,,,,,,
CC(=O)N(C)Cc1ncnc2c1ncn2[C@@H]1O[C@H](CO)[C@@H](O)[C@H]1O,inactive,inactive,inactive,inactive,> 100 µM,> 100 µM,,,,,,,,
C[C@@]1(O)[C@H](O)[C@@H](CO)O[C@H]1n1cnc2c(N)ncnc21,,inactive,,,0.23 µM,> 100 µM,,,,,,,,
O=C(O)CSCc1ncnc2c1ncn2[C@@H]1O[C@H](CO)[C@@H](O)[C@H]1O,inactive,inactive,inactive,inactive,> 100 µM,> 100 µM,,,,,,,,
OCc1ncnc2c1ncn2[C@@H]1O[C@H](CO)[C@@H](O)[C@H]1O,,inactive,,,,,0.01 µM,0.15 µM,,,,,,
CC(=O)N(Cc1ncnc2c1ncn2[C@@H]1O[C@H](CO)[C@@H](O)[C@H]1O)C1CC1,inactive,inactive,inactive,inactive,> 100 µM,> 100 µM,,,,,,,,
CC(=O)N(Cc1ncnc2c1ncn2[C@@H]1O[C@H](CO)[C@@H](O)[C@H]1O)C1CCCCC1,inactive,inactive,inactive,inactive,> 100 µM,> 100 µM,,,,,,,,
OC[C@H]1O[C@@H](n2cnc3c(Cn4ccc5ccccc54)ncnc32)[C@H](O)[C@@H]1O,,inactive,,inactive,7.6 µM,> 250 µM,5.7 µM,3.4 µM,1.96 µM,45 µM,9.1 µM,,,
CN(Cc1ccccc1)Cc1ncnc2c1ncn2[C@@H]1O[C@H](CO)[C@@H](O)[C@H]1O,,inactive,,,9 µM,9 µM,5.6 µM,20.3 µM,,,2.4 µM,4.8 µM,,
CC(C)N(Cc1ncnc2c1ncn2[C@@H]1O[C@H](CO)[C@@H](O)[C@H]1O)C(C)C,,inactive,inactive,,3 µM,18 µM,13 µM,,,,,17 µM,,
OCCN(CCO)Cc1ncnc2c1ncn2[C@@H]1O[C@H](CO)[C@@H](O)[C@H]1O,,inactive,,,15 µM,10 µM,14.7 µM,6.7 µM,3.72 µM,,4.37 µM,14.3 µM,Active,Active
OC[C@H]1O[C@@H](n2cnc3c(CS)ncnc32)C[C@@H]1O,inactive,inactive,inactive,inactive,20 µM,41 µM,,,,,,,,
O=c1[nH]c(=O)n([C@H]2C[C@H](O)[C@@H](CO)O2)cc1F [FLOXURIDINE],,inactive,,,,,,,,,,0.012 µM,,
CC(=O)N(Cc1ccccc1)Cc1ncnc2c1ncn2[C@@H]1O[C@H](CO)[C@@H](O)[C@H]1O,inactive,inactive,inactive,inactive,> 100 µM,> 100 µM,,,,,,,,
OC[C@H]1O[C@@H](n2cnc3c(Cn4cccn4)ncnc32)[C@H](O)[C@@H]1O,inactive,inactive,inactive,inactive,62 µM,> 250 µM,,,,48 µM,,,,

Structure (SMILES),Activity (HL-60 [1]),Activity (HeLa),Activity (CCRF-CEM [2]),Activity (L1210),EC50 (Hepatitis C virus),CC50 [3],IC50 (HL-60 [1]),IC50 (CCRF-CEM [2]),IC50 (CCRF-CEM [4]),CC50 (MT4),IC50 (HL-60 [5]),IC50 (L1210),Activity (HL-60 [6]),Activity (HL-60 [7])
OC[C@H]1O[C@@H](n2cnc3c(CN4CCSC4)ncnc32)[C@H](O)[C@@H]1O,,inactive,,,7 µM,21 µM,5.2 µM,19.6 µM,,,3.12 µM,7.8 µM,,
O=c1ccccn1Cc1ncnc2c1ncn2[C@@H]1O[C@H](CO)[C@@H](O)[C@H]1O,inactive,inactive,inactive,inactive,91 µM,> 100 µM,,,,,,,,
O=C(O)CNCc1ncnc2c1ncn2[C@@H]1O[C@H](CO)[C@@H](O)[C@H]1O,inactive,inactive,inactive,inactive,87 µM,> 100 µM,,,,,,,,
OC[C@H]1O[C@@H](n2cnc3c(COc4ccccn4)ncnc32)[C@H](O)[C@@H]1O,,inactive,,inactive,> 250 µM,> 250 µM,12 µM,16.6 µM,10.8 µM,,14.3 µM,,,
OC[C@H]1O[C@@H](n2cnc3c(CSc4ccccn4)ncnc32)[C@H](O)[C@@H]1O,inactive,inactive,inactive,inactive,44 µM,> 100 µM,,,,> 100 µM,,,,
OCCSCc1ncnc2c1ncn2[C@@H]1O[C@H](CO)[C@@H](O)[C@H]1O,inactive,inactive,inactive,inactive,46 µM,> 100 µM,,,,> 100 µM,,,,
OC[C@H]1O[C@@H](n2cnc3c(CSc4ccccc4)ncnc32)[C@H](O)[C@@H]1O,inactive,inactive,inactive,inactive,> 100 µM,> 100 µM,,,,,,,,
CC(=O)NNCc1ncnc2c1ncn2[C@@H]1O[C@H](CO)[C@@H](O)[C@H]1O,,inactive,,inactive,65 µM,> 250 µM,6.6 µM,18 µM,10.3 µM,,11.4 µM,,,
OC[C@H]1O[C@@H](n2cnc3c(CS)ncnc32)[C@H](O)[C@@H]1O,,inactive,inactive,inactive,39 µM,54 µM,3.5 µM,,,,1.2 µM,,,
CN(C)Cc1ncnc2c1ncn2[C@@H]1O[C@H](CO)[C@@H](O)[C@H]1O,,inactive,inactive,,41 µM,> 100 µM,4 µM,,,,,5.1 µM,,
COCc1ncnc2c1ncn2[C@@H]1O[C@H](CO)[C@@H](O)[C@H]1O,,inactive,,inactive,13 µM,> 100 µM,13 µM,6 µM,1.14 µM,,1.68 µM,,Active,Active
OC[C@H]1O[C@@H](n2cnc3c(CN4CCOCC4)ncnc32)[C@H](O)[C@@H]1O,,inactive,inactive,inactive,186 µM,> 250 µM,13 µM,,,,,,,
OC[C@H]1O[C@@H](n2cnc3c(COc4ccccc4)ncnc32)[C@H](O)[C@@H]1O,inactive,inactive,,inactive,> 100 µM,> 100 µM,,,,,,,,
CSCc1ncnc2c1ncn2[C@@H]1O[C@H](CO)[C@@H](O)[C@H]1O,,inactive,,,10 µM,> 100 µM,13.4 µM,15 µM,3.2 µM,32 µM,5 µM,> 30 µM,,
OC[C@H]1O[C@@H](n2cnc3c(CN4CCCCC4)ncnc32)[C@H](O)[C@@H]1O,,inactive,inactive,,42 µM,87 µM,6.9 µM,,,,,12.2 µM,,
CC(=O)N(Cc1ncnc2c1ncn2[C@H]1C[C@H](O)[C@@H](CO)O1)C1CCCCC1,inactive,inactive,inactive,inactive,20 µM,> 100 µM,,,,> 100 µM,,,,
